Data: ChEMBL document CHEMBL4261600 (Eur J Med Chem, 2018)

Experiments:
[1] = Tmax in mouse at 3 mg/kg, iv by LC-MS/MS analysis; format: ADME, organism-based; details: in vivo
[2] = molecular target: Serine/threonine-protein kinase PLK2 (Homo sapiens) (UniProt Q9NYY3); test: Binding affinity to wild-type human partial length PLK2 (H58 to F354 residues) expressed in mammalian expression system assessed as remaining unbound target protein level at 1000 nM by Kinomescan method relative to control
[3] = molecular target: Aurora kinase B (Homo sapiens) (UniProt Q96GD4); test: Binding affinity to wild-type human partial length AURKB (D25 to A303 residues) expressed in mammalian expression system assessed as remaining unbound target protein level at 1000 nM by Kinomescan method relative to control
In short: (§1)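 Profiled in a KINOMEscan binding panel with the inhibitor at a single concentration of 1 μM. Binding to each kinase was read out as percent of control, relative to a DMSO control. Strong binders were defined as those with a percent control value below 1.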

[4] = molecular target: Cyclin-dependent kinase-like 1 (Homo sapiens) (UniProt Q00532); test: Binding affinity to wild-type human full length CDKL1 (M1 to I358 residues) expressed in mammalian expression system assessed as remaining unbound target protein level at 1000 nM by Kinomescan method relative to control
Cyclin-dependent kinase-like 1 (Homo sapiens), sequence (Q00532 whole entry, the tested form may be a part): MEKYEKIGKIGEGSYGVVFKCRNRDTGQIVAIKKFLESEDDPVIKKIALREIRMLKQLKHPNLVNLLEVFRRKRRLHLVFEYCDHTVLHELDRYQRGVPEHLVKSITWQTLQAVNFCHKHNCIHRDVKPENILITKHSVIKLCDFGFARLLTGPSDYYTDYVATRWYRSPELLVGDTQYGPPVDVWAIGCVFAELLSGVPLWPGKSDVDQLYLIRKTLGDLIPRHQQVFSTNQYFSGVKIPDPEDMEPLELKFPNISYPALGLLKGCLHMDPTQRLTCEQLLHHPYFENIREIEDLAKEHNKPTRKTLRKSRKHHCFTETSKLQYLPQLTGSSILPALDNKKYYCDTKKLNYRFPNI
In short: (§2)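 Single-point competition binding screen across a panel of 468 kinases and mutants, with the inhibitor at 1 μM. Binding is read out as percent of a DMSO control, and targets below 1 percent control were classed as strong binders.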

[5] = molecular target: Serine/threonine-protein kinase 10 (Homo sapiens) (UniProt O94804); test: Binding affinity to wild-type human partial length LOK (E16 to V314 residues) expressed in bacterial expression system assessed as remaining unbound target protein level at 1000 nM by Kinomescan method relative to control
Serine/threonine-protein kinase 10 (Homo sapiens), sequence (O94804 whole entry, looked up, the tested form may be a part): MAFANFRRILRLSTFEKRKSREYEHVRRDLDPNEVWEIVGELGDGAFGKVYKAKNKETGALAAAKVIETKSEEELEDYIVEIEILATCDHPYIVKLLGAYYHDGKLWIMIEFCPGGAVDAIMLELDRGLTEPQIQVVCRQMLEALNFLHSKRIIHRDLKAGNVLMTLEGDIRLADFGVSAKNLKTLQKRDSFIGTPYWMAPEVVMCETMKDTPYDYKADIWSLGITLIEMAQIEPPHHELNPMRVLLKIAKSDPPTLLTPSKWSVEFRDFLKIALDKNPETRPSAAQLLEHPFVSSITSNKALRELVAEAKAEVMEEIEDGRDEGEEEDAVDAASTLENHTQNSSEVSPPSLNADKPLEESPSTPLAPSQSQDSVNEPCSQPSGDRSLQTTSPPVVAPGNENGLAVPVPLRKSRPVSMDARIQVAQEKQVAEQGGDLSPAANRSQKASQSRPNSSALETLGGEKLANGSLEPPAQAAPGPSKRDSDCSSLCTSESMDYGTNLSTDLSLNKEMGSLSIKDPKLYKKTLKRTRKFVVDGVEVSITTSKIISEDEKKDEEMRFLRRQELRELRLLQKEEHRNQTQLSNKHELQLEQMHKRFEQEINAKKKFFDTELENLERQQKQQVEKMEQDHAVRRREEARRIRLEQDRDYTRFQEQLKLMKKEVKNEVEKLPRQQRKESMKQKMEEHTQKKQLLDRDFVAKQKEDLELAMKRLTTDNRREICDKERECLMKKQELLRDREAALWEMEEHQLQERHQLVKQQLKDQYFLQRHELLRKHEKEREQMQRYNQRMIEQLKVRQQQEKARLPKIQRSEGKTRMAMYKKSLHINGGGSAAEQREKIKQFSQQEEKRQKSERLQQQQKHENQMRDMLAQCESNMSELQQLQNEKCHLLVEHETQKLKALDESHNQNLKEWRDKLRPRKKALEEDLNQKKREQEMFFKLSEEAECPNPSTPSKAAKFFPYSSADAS

[6] = system: Receptor-type tyrosine-protein kinase FLT3 (Homo sapiens), P36888 [D835H]; test: Binding affinity to human partial length FLT3 D835H mutant (V592 to Y969 residues) expressed in bacterial expression system assessed as remaining unbound target protein level at 1000 nM by Kinomescan method relative to control
In short: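 KINOMEscan competition-binding profiling across the panel of 468 kinases and mutants, with inhibitor tested at 1 μM. Binding is expressed as percent of control, with DMSO as the reference control.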

[7] = molecular target: Protein kinase C iota type (Homo sapiens) (UniProt P41743); test: Binding affinity to wild-type human partial length PRKCI (H215 to V587 residues) expressed in mammalian expression system assessed as remaining unbound target protein level at 1000 nM by Kinomescan method relative to control
[8] = molecular target: Ribosomal protein S6 kinase alpha-5 (Homo sapiens) (UniProt O75582); test: Binding affinity to wild-type human partial length N-terminal RPS6KA5 kinase domain 1 expressed in bacterial expression system assessed as remaining unbound target protein level at 1000 nM by Kinomescan method relative to control
Ribosomal protein S6 kinase alpha-5 (Homo sapiens), sequence (O75582 whole entry, looked up, the tested form may be a part): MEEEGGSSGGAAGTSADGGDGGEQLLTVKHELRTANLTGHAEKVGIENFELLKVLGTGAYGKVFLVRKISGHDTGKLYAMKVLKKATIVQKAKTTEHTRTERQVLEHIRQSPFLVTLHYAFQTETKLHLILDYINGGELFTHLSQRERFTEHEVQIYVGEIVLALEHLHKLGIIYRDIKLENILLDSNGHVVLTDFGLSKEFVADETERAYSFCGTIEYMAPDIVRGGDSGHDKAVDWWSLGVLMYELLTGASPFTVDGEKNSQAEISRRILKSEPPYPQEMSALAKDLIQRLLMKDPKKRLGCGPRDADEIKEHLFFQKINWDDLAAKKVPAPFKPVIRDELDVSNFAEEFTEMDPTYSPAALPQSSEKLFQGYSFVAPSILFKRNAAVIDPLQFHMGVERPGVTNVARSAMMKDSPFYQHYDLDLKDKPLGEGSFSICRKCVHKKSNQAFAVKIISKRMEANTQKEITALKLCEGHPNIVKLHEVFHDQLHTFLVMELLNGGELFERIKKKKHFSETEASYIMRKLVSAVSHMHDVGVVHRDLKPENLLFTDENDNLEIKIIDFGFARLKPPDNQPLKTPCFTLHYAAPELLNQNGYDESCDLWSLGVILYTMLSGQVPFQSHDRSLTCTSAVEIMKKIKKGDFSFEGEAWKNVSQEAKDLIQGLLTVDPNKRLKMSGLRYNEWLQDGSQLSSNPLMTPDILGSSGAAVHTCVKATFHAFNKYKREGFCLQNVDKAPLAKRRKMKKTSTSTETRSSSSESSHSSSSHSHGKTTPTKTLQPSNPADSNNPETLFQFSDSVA

[9] = molecular target: Serine/threonine-protein kinase SIK3 (Homo sapiens) (UniProt Q9Y2K2); test: Binding affinity to wild-type human partial length QSK (A90 to L395 residues) expressed in mammalian expression system assessed as remaining unbound target protein level at 1000 nM by Kinomescan method relative to control
[10] = molecular target: Activin receptor type-2A (Homo sapiens) (UniProt P27037); test: Binding affinity to wild-type human ACVR2A (V171 to T499 residues) expressed in bacterial expression system assessed as remaining unbound target protein level at 1000 nM by Kinomescan method relative to control; in short: as §2
[11] = molecular target: Mitogen-activated protein kinase kinase kinase 11 (Homo sapiens) (UniProt Q16584); test: Binding affinity to wild-type human partial length MLK3 (I77 to W399 residues) expressed in bacterial expression system assessed as remaining unbound target protein level at 1000 nM by Kinomescan method relative to control
[12] = molecular target: Serine/threonine-protein kinase 33 (Homo sapiens) (UniProt Q9BYT3); test: Binding affinity to wild-type human full length STK33 (M1 to L514 residues) expressed in bacterial expression system assessed as remaining unbound target protein level at 1000 nM by Kinomescan method relative to control; in short: as §1
Serine/threonine-protein kinase 33 (Homo sapiens), sequence (Q9BYT3 whole entry, looked up, the tested form may be a part): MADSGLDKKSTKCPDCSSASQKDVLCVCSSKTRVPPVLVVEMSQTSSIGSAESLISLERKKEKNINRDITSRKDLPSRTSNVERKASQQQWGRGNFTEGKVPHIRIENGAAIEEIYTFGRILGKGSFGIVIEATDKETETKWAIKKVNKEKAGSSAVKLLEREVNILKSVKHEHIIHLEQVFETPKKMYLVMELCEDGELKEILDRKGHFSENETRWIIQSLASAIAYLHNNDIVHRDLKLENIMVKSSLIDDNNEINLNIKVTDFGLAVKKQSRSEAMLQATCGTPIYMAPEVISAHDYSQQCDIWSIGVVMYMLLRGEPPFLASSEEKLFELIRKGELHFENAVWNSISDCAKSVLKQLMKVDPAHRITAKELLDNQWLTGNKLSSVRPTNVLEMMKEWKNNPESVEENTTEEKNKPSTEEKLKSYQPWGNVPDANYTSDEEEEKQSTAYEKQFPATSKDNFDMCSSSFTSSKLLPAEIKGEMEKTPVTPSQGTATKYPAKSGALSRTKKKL

[13] = molecular target: Dual specificity tyrosine-phosphorylation-regulated kinase 1A (Homo sapiens) (UniProt Q13627); test: Binding affinity to wild-type human partial length DYRK1A (H129 to S509 residues) expressed in mammalian expression system assessed as remaining unbound target protein level at 1000 nM by Kinomescan method relative to control
In short: (§3)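 KINOMEscan binding panel of 468 kinases/mutants. Inhibitor was tested at a single concentration of 1 μM. Binding is reported as percent of control, defined relative to a DMSO control.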

[14] = Tmax in Sprague-Dawley rat at 20 mg/kg, po by LC-MS/MS analysis; format: ADME, organism-based; details: in vivo
[15] = molecular target: Serine/threonine-protein kinase MARK1 (Homo sapiens) (UniProt Q9P0L2); test: Binding affinity to wild-type human partial length MARK1 (Q30 to T341 residues) expressed in bacterial expression system assessed as remaining unbound target protein level at 1000 nM by Kinomescan method relative to control; in short: as §3
[16] = molecular target: Serine/threonine-protein kinase SIK2 (Homo sapiens) (UniProt Q9H0K1); test: Binding affinity to wild-type human full length SIK2 (M1 to N926 residues) expressed in bacterial expression system assessed as remaining unbound target protein level at 1000 nM by Kinomescan method relative to control; in short: as §1
[17] = molecular target: High affinity nerve growth factor receptor (Homo sapiens) (UniProt P04629); test: Binding affinity to wild-type human partial length TRKA (G475 to G790 residues) expressed in mammalian expression system assessed as remaining unbound target protein level at 1000 nM by Kinomescan method relative to control
[18] = molecular target: Serine/threonine-protein kinase TBK1 (Homo sapiens) (UniProt Q9UHD2); test: Binding affinity to wild-type human full length TBK1 (M1 to L729 residues) expressed in mammalian expression system assessed as remaining unbound target protein level at 1000 nM by Kinomescan method relative to control
In short: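 KINOMEscan competition binding profile across a panel of 468 kinases and mutants, with the inhibitor tested at a single concentration of 1 μM. Binding is reported as percent of control, meaning signal relative to a DMSO control.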

[19] = molecular target: Serine/threonine-protein kinase WNK2 (Homo sapiens) (UniProt Q9Y3S1); test: Binding affinity to wild-type human partial length WNK2 (V47 to D482 residues) expressed in mammalian expression system assessed as remaining unbound target protein level at 1000 nM by Kinomescan method relative to control
Serine/threonine-protein kinase WNK2 (Homo sapiens), sequence (Q9Y3S1 whole entry, the tested form may be a part): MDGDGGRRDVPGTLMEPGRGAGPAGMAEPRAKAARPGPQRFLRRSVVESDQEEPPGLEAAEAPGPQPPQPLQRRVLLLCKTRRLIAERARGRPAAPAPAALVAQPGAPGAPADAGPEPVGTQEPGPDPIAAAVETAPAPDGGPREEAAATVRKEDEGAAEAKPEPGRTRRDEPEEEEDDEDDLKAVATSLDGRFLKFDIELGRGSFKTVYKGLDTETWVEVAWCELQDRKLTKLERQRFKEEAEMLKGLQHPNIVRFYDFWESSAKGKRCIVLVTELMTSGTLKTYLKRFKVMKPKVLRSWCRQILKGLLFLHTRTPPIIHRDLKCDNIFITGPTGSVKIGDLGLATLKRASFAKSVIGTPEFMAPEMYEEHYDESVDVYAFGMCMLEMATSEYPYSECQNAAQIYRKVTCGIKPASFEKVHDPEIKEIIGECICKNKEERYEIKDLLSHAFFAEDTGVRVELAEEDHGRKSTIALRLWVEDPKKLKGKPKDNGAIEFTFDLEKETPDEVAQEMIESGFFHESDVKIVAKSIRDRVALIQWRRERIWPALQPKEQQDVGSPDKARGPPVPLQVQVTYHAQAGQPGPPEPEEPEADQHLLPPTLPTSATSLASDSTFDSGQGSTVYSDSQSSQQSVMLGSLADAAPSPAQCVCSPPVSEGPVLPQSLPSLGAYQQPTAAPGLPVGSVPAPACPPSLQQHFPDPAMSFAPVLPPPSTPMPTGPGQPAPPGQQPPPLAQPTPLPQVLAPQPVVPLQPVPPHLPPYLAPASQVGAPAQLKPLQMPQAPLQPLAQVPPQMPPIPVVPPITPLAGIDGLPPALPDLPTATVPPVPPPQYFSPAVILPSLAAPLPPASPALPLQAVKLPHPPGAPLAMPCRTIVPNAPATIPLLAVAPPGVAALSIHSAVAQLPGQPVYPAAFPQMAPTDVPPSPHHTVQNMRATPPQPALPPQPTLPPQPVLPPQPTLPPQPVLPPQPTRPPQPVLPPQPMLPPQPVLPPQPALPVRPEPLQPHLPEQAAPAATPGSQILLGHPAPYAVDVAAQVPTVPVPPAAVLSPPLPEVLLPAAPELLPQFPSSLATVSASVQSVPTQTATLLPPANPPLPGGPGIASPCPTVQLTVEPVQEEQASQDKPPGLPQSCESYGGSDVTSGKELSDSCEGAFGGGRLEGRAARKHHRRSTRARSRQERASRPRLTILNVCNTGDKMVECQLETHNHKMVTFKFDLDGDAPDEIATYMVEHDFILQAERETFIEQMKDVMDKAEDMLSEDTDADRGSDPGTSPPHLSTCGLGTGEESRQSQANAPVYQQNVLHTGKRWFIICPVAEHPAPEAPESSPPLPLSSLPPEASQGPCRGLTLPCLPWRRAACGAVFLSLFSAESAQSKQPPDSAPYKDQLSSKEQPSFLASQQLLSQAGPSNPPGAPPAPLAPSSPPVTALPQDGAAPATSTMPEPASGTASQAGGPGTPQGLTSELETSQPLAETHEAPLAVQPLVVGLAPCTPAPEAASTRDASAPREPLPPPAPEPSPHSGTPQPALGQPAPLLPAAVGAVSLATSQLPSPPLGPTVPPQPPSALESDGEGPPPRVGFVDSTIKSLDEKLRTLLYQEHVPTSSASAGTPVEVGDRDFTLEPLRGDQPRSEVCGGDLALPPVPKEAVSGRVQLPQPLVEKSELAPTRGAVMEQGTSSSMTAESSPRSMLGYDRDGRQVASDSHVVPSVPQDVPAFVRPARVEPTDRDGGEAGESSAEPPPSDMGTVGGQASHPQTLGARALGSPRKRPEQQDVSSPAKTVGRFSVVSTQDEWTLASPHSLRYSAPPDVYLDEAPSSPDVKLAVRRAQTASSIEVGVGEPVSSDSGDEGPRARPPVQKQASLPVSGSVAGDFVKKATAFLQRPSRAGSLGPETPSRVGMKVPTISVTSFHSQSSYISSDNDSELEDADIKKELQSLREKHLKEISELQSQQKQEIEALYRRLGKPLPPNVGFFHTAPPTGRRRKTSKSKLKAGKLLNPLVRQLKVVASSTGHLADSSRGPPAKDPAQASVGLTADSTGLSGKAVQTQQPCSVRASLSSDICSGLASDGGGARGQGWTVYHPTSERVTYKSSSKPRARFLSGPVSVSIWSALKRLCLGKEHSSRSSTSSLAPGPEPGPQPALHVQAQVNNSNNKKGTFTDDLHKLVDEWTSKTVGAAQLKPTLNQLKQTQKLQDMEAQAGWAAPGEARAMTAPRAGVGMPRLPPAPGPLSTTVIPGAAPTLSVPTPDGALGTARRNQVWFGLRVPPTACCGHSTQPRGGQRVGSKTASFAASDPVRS

[20] = MRT (0 to t) in mouse at 10 mg/kg, po by LC-MS/MS analysis; format: ADME, organism-based; details: in vivo
[21] = molecular target: Calcium/calmodulin-dependent protein kinase type 1D (Homo sapiens) (UniProt Q8IU85); test: Binding affinity to wild-type human partial length CAMK1D (M1 to K299 residues) expressed in bacterial expression system assessed as remaining unbound target protein level at 1000 nM by Kinomescan method relative to control; in short: as §1

COCCN[C@H]1CC[C@H](Nc2cc(-c3csc(NCC4(C#N)CCOCC4)n3)c(Cl)cn2)CC1
Tmax [1]: 4.98 min | Activity [2]: 100% | Activity [3]: 100% | Activity [4]: 96% | Activity [5]: 100% | Activity [6]: 88% | Activity [7]: 100% | Activity [8]: 100% | Activity [9]: 79% | Activity [10]: 100% | Activity [11]: 85% | Activity [12]: 78% | Activity [13]: 0.3% | Tmax [14]: 3.33 h | Activity [15]: 91% | Activity [16]: 100% | Activity [17]: 71% | Activity [18]: 86% | Activity [19]: 92% | MRT last [20]: 3.24 h | Activity [21]: 100%
